# MsrA act: activates bovine MsrA enzyme; purified bovine MsrA, absorbance read-out; activation, % at 10.6 µM; actives 0.3% (n = 360,000); in the data active means activation above about 7.5%;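 further: 0% = vehicle and 100% = reference activator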
# MC4R antag cAMP: human MC4R antagonism in cAMP assay; P32245; MC4R-expressing cells, MTII-stimulated cAMP, LANCE TR-FRET; inhibition, % at 6.5 µM; actives 0.48% (n = 360,000);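 active means inhibition above its plate's cutoff, the mean of tested wells on that plate plus 3 SD, cut at about 29% in these data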;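 further: 0% = Melanotan II alone and 100% = Melanotan II plus saturating MCL0020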
# Target sequence (P32245 whole entry, looked up): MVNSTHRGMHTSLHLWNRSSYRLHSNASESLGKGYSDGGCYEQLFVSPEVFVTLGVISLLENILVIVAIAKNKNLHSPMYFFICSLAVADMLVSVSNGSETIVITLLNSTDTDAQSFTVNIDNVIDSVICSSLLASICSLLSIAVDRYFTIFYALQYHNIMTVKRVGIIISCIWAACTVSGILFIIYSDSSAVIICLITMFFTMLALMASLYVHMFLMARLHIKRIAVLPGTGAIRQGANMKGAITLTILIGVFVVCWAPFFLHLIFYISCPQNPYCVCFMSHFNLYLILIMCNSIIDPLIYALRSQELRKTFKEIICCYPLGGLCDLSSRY
#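 Assay system: U2OS cells stably expressing human melanocortin 4 receptor (MC4R) / Dosing: 6.5 µM / Timing: compound 30 min, challenge 1 h, detection 1 h / Measured by: Eu-cAMP/anti-cAMP TR-FRET, emission 671 nm / Replicates: singlicate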
# MC4R ag barr: activates human MC4R beta-arrestin recruitment | P32245 | U2OS MC4R beta-arrestin complementation, luminescence; percent of melanotan II response, DMSO zero | activation, % at 8.9 µM | actives 0.98% (n = 360,000) | AID 540308;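 active means activation above a per-plate cutoff, the mean activation of sample wells on that plate plus 3 SD, cut at about 8% in these data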
# MsrA inh: inhibits bovine methionine sulfoxide reductase A | purified bovine MsrA, absorbance read-out | AID 651718 | actives 0.75% (n = 360,000) | inhibition, % at 15.5 µM;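 further: 0% = vehicle wells with enzyme and 100% = reference inhibitor wells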
# MsrA conf: bovine MsrA inhibition, confirmed. shares compounds with MsrA inh. purified bovine MsrA, absorbance read-out. inhibition, % at 15.5 µM. actives 41% (n = 2,300). AID 651822;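 further: coupled to thioredoxin reductase with NADPH and selenocystamine and DMSO as substrate; 0% = vehicle only and 100% = full effect of reference inhibitor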
# Numbers without * were called inactive; nt = no result given; ! = not active in a repeat. The list is not random: actives were taken first. Their share in the collection is about 2.3%. Unless noted, no stated cut-off is given here; in the data, active means inhibition above about 4.5%; inactive means the rest.
SMILES,MsrA act,MC4R antag cAMP,MC4R ag barr,MsrA inh,MsrA conf
COc1cc(NC(=O)/C=C/c2ccccc2)c(C(=O)O)cc1OC,-15.0,-2.8,2.8,4.7*,3.1
CCOC(=O)c1[nH]c2ccc(OC)cc2c1NC(=O)c1nonc1C,-7.4,-0.4,-1.0,0.4,nt
COC(=O)c1ccc(OC(=O)CS(=O)c2ccccc2[N+](=O)[O-])cc1 (stereo unspecified),-1.4,25.3,-2.4,0.6,nt
Cc1c(Cl)c([N+](=O)[O-])nn1CCCC(=O)Nc1cccnc1,-2.8,3.9,-1.1,-0.2,nt
COc1ccc(/C=C2\SC(=O)N(CC(=O)NN3CCN(C)CC3)C2=O)cc1OC,-4.2,-6.7,-2.9,4.9*,3.1
C=CCNC(=O)/C(=C\C=C\c1ccccc1)NC(=O)c1ccccc1Cl,-5.0,2.3,-2.3,3.8,nt
Cc1c(C(=O)N(C)c2cccc(Cl)c2)cnn1-c1ccccc1,-2.5,25.0,-2.0,0.8,nt
O=[N+]([O-])c1ccc(C2CCCC/C2=N/OCc2ccccc2F)c([N+](=O)[O-])c1 (stereo unspecified),-2.6,15.2,-0.9,9.2*,6.9*
CC1CCc2c(sc(NC(=O)c3ccco3)c2C(=O)O)C1 (stereo unspecified),-3.4,-4.3,0.1,5.8*,4.7*
O=C(CN1C(=O)C2CC=CCC2C1=O)N1CCN(S(=O)(=O)c2ccccc2)CC1 (stereo unspecified),-1.8,17.7,-1.6,-0.9,nt
CCn1c(C)nc2cc(C(=O)N/N=C/c3ccc(OC)c(O)c3)ccc21,-5.6,-8.4,-1.8,7.5*,4.7*
O=C(O)c1cccc(Cn2c(Cl)c(/C=N/NC(=O)c3ccc(O)cc3)sc2=O)c1,-7.4,-7.0,-0.6,8.5*,5.5*
COc1cccc2c1Oc1cc([N+](=O)[O-])cc(N(C)C(C)=O)c1C=C2,-7.5,-2.7,0.3,15.1*,10.8*
COc1cc(/C=N/NC(=O)c2ccc3c(c2)OCCO3)c(Br)c(Br)c1O,-4.4,-9.1,-3.3,3.1,nt
Cc1ccc(O)c(NC(=O)c2noc3c2CCc2ccccc2-3)c1,-3.5,-2.2,0.3,0.9,nt
Nc1c([N+](=O)[O-])c(=O)oc2ccccc12,-4.5,0.8,-3.5,5.9*,1.8
O=C(COC(=O)Cc1ccccc1F)Nc1ccc2[nH]c(=O)[nH]c2c1,-1.6,8.6,-5.2,0.8,nt
COc1cc(OC)c2c(-c3cccc(-c4cccc(C)c4)c3)cc(=O)oc2c1,-4.5,-12.1,-1.8,1.4,nt
COCCCNC(=S)N/N=C/c1ccc2c(c1)OCO2,-3.5,6.0,-0.4,5.5*,4.9*
CN(C)N=Nc1nc2c(c(=O)n(C)c(=O)n2C)n1CC1CO1 (stereo unspecified),-5.8,-1.5,-1.2,7.4*,5.9*
CC(SCc1ccccc1)C(=O)NCc1ccccn1 (stereo unspecified),-3.3,17.2,-2.6,-0.7,nt
Cc1nc(SCC(=O)N(CC(C)C)C2CCS(=O)(=O)C2)c2ccccc2n1 (stereo unspecified),-3.3,4.1,-0.4,2.7,nt
COc1ccc(/C=N/N=C2/NC(=O)CC(C(=O)O)S2)cc1 (stereo unspecified),-6.8,-2.5,-0.6,5.0*,3.8
CN(C)c1nc2c(c(=O)n(C)c(=O)n2C)n1CC(=O)c1cccs1,-5.7,16.8,1.2,-0.8,nt
Cc1ccc(NC(=O)CCNC(=O)c2ccc([N+](=O)[O-])cc2)cc1S(=O)(=O)N(C)C,-9.1,-9.2,0.9,1.3,nt
SMILES,MsrA act,MC4R antag cAMP,MC4R ag barr,MsrA inh,MsrA conf
COc1ccc(/C=C/C(=O)OCC(=O)Nc2ccc(S(N)(=O)=O)cc2)cc1OC,-6.8,1.7,-2.1,4.8*,2.2
O=C(COC(=O)c1n[nH]c2ccccc12)NC(=O)NC1CCCC1,3.1,1.9,-1.8,-0.3,nt
N#C/C(=C(/O)c1ccco1)c1nc2ccccc2s1,-14.0,10.8,2.7,4.8*!,4.6*
COc1ccc(-c2nnc(-c3cccs3)o2)cc1OC,-8.2,0.3,-1.0,5.3*,0.7
CC1CC(=O)NN=C1c1ccc(N(C)C)c([N+](=O)[O-])c1 (stereo unspecified),-5.2,-5.6,-2.0,4.7*,3.6
CCOc1ccccc1CNS(=O)(=O)c1csc(C(N)=O)c1,-0.9,15.6,-0.5,0.7,nt
O=C(NCCc1ccc(F)cc1)c1coc(=O)c(Br)c1,2.7,-8.2,-1.4,6.0*,4.8*
N#CC1=C(N)Oc2ccc3ccccc3c2C1c1cccnc1 (stereo unspecified),-1.3,-6.2,0.2,6.6*,3.3
CC(=O)COc1c(-c2ccco2)oc2ccccc2c1=O,-5.4,-5.5,-1.9,4.8*,4.3
CCCSc1nnc(NC(=O)CSc2sc3c(O)cc(=O)[nH]c3c2C#N)s1,-3.7,-1.7,-0.8,0.9,nt
COC(=O)c1ccc(S(=O)(=O)N2CCCN(Cc3ccccc3)CC2)n1C,-1.0,19.3,-1.7,2.2,nt
O=C(O)c1ccccc1C(=O)c1cccc2c(F)cccc12,3.7,9.2,-1.7,-0.1,nt
CN1c2ccccc2C(O)=C(C(=S)Nc2ccc(Cl)cc2)S1(=O)=O,-10.7,-8.6,-2.5,5.4*,6.0*
N#C/C(=C/c1ccc(Br)o1)C(N)=O,-3.7,0.4,2.3,4.7*,5.5*
O=C(CN1C(=O)S/C(=C\c2ccccc2)C1=O)NC1CCS(=O)(=O)C1 (stereo unspecified),-2.3,14.6,-3.3,5.3*,3.9
CCC(C)NC(=O)c1cc2cc3ccc(OC)cc3nc2o1 (stereo unspecified),-5.2,6.1,-0.7,5.0*,4.5
COc1ccc(-c2nnc(SCC(=O)N3CCC(Cc4ccccc4)CC3)o2)cc1OC,-2.6,-2.3,-1.4,-1.0,nt
COc1ccc(C(=O)N/C(=C\c2cn(C)c3ccccc23)C(=O)NCCCN2CCOCC2)cc1OC,-5.1,-2.8,-3.8,5.7*,4.3
CC(C)C(NC(=O)c1ccccc1F)C(=O)NCC(c1ccco1)N1CCCCC1 (stereo unspecified),-1.6,1.6,1.9,1.4,nt
O=C(COC(=O)CCCN1C(=O)c2cccc3cccc(c23)C1=O)Nc1ccc(Cl)cc1,-4.9,14.7,-1.8,4.8*,0.6
O=Cc1ccc(Oc2cc(-c3ccccc3)nc(-c3ccccc3)n2)cc1,-2.5,3.1,-0.5,0.7,nt
COC(=O)C1CC(Cl)CN1c1ncc(C(F)(F)F)cc1Cl (stereo unspecified),-5.1,-1.8,0.2,5.1*,0.5
Cc1ccc(C(=O)c2cc3ccccc3o2)cc1[N+](=O)[O-],-3.0,17.8,0.6,-0.1,nt
c1cc2c3c(cccc3c1)-c1cnccc1-2,0.8,5.6,-2.7,-0.4,nt
CN(/N=C/c1cc(Br)cc(Br)c1O)c1cccc(C(F)(F)F)n1,-2.5,-4.5,-4.7,5.8*,0.3
SMILES,MsrA act,MC4R antag cAMP,MC4R ag barr,MsrA inh,MsrA conf
CN(C)c1ccc(-c2nc3ccccc3c(=O)[nH]2)cc1,-13.6,-0.3,2.8,6.0*,4.1
O=C1CCC(=O)N1c1ccccc1,-3.2,6.0,-0.8,1.6,nt
CCC(OC(=O)C1=Cc2ccccc2OC1)C(=O)NCc1ccco1 (stereo unspecified),-12.3,5.5,1.4,-0.3,nt
CCCN1Cc2cccc(C(N)=O)c2C1=O,-3.2,3.4,-2.3,-0.8,nt
COc1cccc(-c2cc3c(-n4cccc4)ncnc3o2)c1,1.3,1.4,2.1,5.5*,1.8
O=C(c1cnc2sccn2c1=O)N(Cc1ccccc1)c1ccccn1,-4.2,-8.0,-1.1,5.0*,3.0

# Screening results: PubChem BioAssay, The Scripps Research Institute Molecular Screening Center
